# The whole screen tested about 2,400 compounds, of which about 140 (5.8%) were called active.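 The calls were made as follows: active = mean activation across replicates exceeds the hit threshold derived in the earlier primary screen (cut at about 18% in these data); inactive = the rest.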 A selection follows.
# Target: Mu-type opioid receptor (Homo sapiens) + Delta-type opioid receptor (Homo sapiens) (UniProt P35372+P41143)
# Test: OPRM1-OPRD1 heterodimer beta-arrestin recruitment activators – cell-based, luminescence, counter-screen for MC4R biased agonist project (AID 602194);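 also: 100% = deltorphin B at 0.9 µM final and 0% = DMSO alone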
# Conditions: U2OS PathHunter beta-arrestin, beta-gal luminescence; at 9.2 µM; stronger effect = higher value; percent of deltorphin B response, DMSO zero
# In short: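 System: U2OS cells with OPRM1, OPRD1 and beta-arrestin; doses: 9.2 µM single dose; timing: 23 h growth, 3 h compound 37 °C, 1 h detection; signal: luminescence; evaluation: mean % activation versus DMSO and Deltorphin B wells; control set: Deltorphin B high, DMSO low; repeats: triplicate wells per compound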
# Mu-type opioid receptor (Homo sapiens) + Delta-type opioid receptor (Homo sapiens), sequence (P35372 whole entry, looked up): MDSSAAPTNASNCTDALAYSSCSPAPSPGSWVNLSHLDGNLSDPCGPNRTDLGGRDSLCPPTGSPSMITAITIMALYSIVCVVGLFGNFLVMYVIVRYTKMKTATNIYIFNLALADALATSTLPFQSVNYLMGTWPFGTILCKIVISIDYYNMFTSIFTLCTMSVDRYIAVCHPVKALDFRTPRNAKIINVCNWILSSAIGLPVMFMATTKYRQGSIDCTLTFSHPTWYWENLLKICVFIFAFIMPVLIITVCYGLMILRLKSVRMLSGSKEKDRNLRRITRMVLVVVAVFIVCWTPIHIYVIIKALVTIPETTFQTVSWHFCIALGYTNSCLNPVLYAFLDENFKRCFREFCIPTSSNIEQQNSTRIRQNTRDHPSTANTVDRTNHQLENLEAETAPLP
# Mu-type opioid receptor (Homo sapiens) + Delta-type opioid receptor (Homo sapiens), sequence (P41143 whole entry, looked up): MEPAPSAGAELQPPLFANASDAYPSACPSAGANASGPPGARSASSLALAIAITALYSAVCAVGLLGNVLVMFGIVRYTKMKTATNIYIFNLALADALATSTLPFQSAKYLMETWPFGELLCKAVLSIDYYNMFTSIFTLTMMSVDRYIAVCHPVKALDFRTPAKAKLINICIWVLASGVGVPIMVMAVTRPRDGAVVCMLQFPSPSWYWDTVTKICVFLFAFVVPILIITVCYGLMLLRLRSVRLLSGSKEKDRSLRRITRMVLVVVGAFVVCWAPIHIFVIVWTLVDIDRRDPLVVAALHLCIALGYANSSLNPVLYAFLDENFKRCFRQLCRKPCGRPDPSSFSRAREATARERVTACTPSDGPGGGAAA
row,Compound,activation
1,CSc1ccc(S(=O)(=O)NCc2ccc(Cl)cc2)cc1,8.41% (inactive)
2,CCN1C[C@@H]2[C@@H]3C(=O)N(Cc4ccccc4)C(=O)[C@@H]3[C@](Cc3ccccc3)(C(=O)OC)N2C1=NC1CCCCC1,5.52% (inactive)
3,CCn1c(SCC(=O)Nc2cccc(F)c2)nnc1-c1cc2cc(Br)ccc2o1,6.83% (inactive)
4,CCC(=O)c1cc2c(cc1NC(=O)c1cccs1)OCCO2,3.16% (inactive)
5,COC(=O)c1sccc1NC(=O)CCC1CCCC1,6.23% (inactive)
6,CCCCCCCCCCOC(=O)Cn1c(COc2ccc(C)cc2)[n+](C)c2ccccc21,22.4% (active)
7,CCOC(=O)c1c(-c2ccc(C)cc2C)csc1NC(=O)CSc1nnnn1C,7.04% (inactive)
8,Cc1cccc(NC(=O)Nc2cccc(Oc3c(F)c(F)c(F)c(F)c3F)c2)c1,6.53% (inactive)
9,Cc1ccc(-n2cc3ccc([N+](=O)[O-])cc3n2)cc1,7.27% (inactive)
10,O=C(Nc1sc2c(c1-c1nc3ccccc3[nH]1)CCCC2)C1CC1,4.53% (inactive)
11,Brc1ccc(-c2csc(N/N=C/c3cccnc3)n2)cc1,5.84% (inactive)
12,COc1ccc(C)c(Cn2c(-c3nonc3N)nc3ccccc32)c1,5.04% (inactive)
13,CCCCCCCCCCOC(=O)Cn1c(COc2cccc(OC)c2)[n+](C)c2ccccc21,19.9% (active)
14,CC(=O)Nc1ccc(NC(=O)c2sc3nc4c(c(-c5ccc(C)cc5)c3c2N)CCC4)cc1,14.3% (inactive)
15,O=C(NC(=S)Nc1cccc2c(O)cccc12)c1cccc(Br)c1,8.2% (inactive)
16,Cc1ccc(-c2csc(SCC(=O)Nc3cc(C)on3)n2)cc1,7.19% (inactive)
17,COc1cc(/C=C(\C#N)C(=O)Nc2ccc3ccccc3c2)c([N+](=O)[O-])cc1OC,10.3% (inactive)

row,Compound,activation
1,CC(C)c1ccc2c(c1)c(SC(C)(C)C)c(CC(C)(C)C(=O)O)n2Cc1ccc(Cl)cc1,4.65% (inactive)
2,CCc1ccc(Nc2ncc3c(n2)CC(c2ccco2)CC3=O)cc1 (centres undefined),13.5% (inactive)
3,O=C(OC12CC3CC(CC(C3)C1)C2)c1ccc(NCc2cc(O)ccc2O)cc1,7.74% (inactive)
4,O=C(CCCn1c(SCC(=O)c2ccc(F)cc2)nc2ccccc2c1=O)NCc1ccco1,33.1% (active)
5,COC(=O)c1c(C)[nH]c(C(=O)/C=C/c2ccc(Cl)cc2)c1C,4.27% (inactive)
6,Cc1c(-c2ccccc2)n[nH]c1C(=O)N=Nc1c(O)[nH]c2ccccc12,8.27% (inactive)
7,CCc1ccc2c(c1)cc(CN(C(=S)Nc1ccccc1Cl)C1CC1)c1nnnn12,2.95% (inactive)
8,COc1cccc(CNC(=O)c2nnn(CC(=O)Nc3cc(Cl)ccc3C)c2N)c1,11.8% (inactive)
9,COc1cc(/C=C2\Oc3ccc(C#Cc4ccc(O)cc4)cc3C2=O)cc(OC)c1,11.3% (inactive)
10,O=C(NC1CCCCCC1)c1cccnc1Sc1ccc(Cl)cc1,3.4% (inactive)
11,Cc1nn2cc(-c3ccc(Cl)cc3)cnc2c1Br,2.93% (inactive)
12,COc1ccccc1-c1cc(NC(C)=O)c2ncc(-c3ccc(F)cc3)n2c1,4.19% (inactive)
13,O=C(NC(c1ccc(-c2ccccc2)cc1)c1cnccn1)C1CCN(CCOc2ccc(Cl)cc2Cl)CC1 (centres undefined),9.53% (inactive)
14,O=C(N/N=C/c1ccc(OC(=O)c2ccccc2Cl)cc1)c1ccc(O)cc1,6.45% (inactive)
15,COc1ccc(Nc2ncnc3sc(-c4ccccc4)cc23)c(OC)c1,3.93% (inactive)
16,O=C(CCCN1C(=O)/C(=C\c2ccco2)SC1=S)Nc1cccc2ccccc12,4.3% (inactive)
17,Cc1ccc(C(=O)Nc2ccc(NC(=O)c3cccs3)cc2)c(C)c1,6.51% (inactive)
